The source of these data is ChEMBL document CHEMBL4043282, “Discovery of the First Potent, Selective, and Orally Bioavailable Signal Peptide Peptidase-Like 2a (SPPL2a) Inhibitor Displaying Pronounced Immunomodulatory Effects In Vivo” (J Med Chem, 2018).

Each structure is given as a SMILES string. Active and inactive are the calls of the source. The calls are words filed in the database; no cut-off is given here.

Data set [1] addresses T1, Signal peptide peptidase-like 2A (Mus musculus, UniProt Q9JJF9).
T1 sequence (Q9JJF9 whole entry): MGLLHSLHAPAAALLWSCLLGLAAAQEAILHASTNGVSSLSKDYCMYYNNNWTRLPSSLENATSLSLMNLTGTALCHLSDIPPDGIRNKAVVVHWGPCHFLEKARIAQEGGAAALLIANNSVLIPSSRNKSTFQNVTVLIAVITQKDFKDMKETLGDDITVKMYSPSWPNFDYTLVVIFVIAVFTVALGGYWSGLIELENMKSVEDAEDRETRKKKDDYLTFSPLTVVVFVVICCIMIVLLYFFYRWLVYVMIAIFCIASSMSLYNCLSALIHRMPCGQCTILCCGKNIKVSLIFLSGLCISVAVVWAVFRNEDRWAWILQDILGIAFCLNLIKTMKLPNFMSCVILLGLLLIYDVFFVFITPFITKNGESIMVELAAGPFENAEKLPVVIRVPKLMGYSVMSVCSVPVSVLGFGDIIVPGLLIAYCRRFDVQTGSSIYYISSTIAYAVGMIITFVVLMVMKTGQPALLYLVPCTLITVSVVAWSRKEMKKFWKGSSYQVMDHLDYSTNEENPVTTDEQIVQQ
Description: Inhibition of mouse SPPL2a in A20 cells assessed as CD74/p8 accumulation by flow cytometry. The format is cell-based.

Data set [2] can be described thus: Drug uptake in mouse spleen at 30 mg/kg, po administered as single dose after 4 hrs by LC/MS/MS analysis. The format is ADME, organism-based. The following applies: read-out: Drug uptake.
For data set [3], the system named is Mus musculus. Kind of data set: In vivo inhibition of mouse gamma-secretase assessed as effect on Hes1 mRNA level in jejunum up to 100 mg/kg, po administered as single dose by RT-PCR method. In kind it is organism-based. In a few lines: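 Thymus and jejunum excised into RNALater, 4 °C overnight, washed, frozen at −80 °C; total RNA from 10 mg tissue by MagNA Pure LC; Hes1 measured by TaqMan real-time PCR; significance by two-tailed heteroscedastic Student's t-test.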

Data set [4] has as its system Mus musculus. Description: Dose normalized AUC in po dosed Balb/c mouse by LC/MS/MS analysis. In kind it is ADME, organism-based. The following applies: in vivo.
Data set [5] is described as follows: Oral bioavailability in Balb/c mouse by LC/MS/MS analysis. Conditions: in vivo. In kind it is ADME, organism-based.
Data set [6] in a line: Clearance in Balb/c mouse at 5 mg/kg, iv by LC/MS/MS analysis. The format is ADME, organism-based. The following applies: in vivo.
The nature of data set [7]: Volume of distribution at steady state in Balb/c mouse at 5 mg/kg, iv by LC/MS/MS analysis. The format is ADME, organism-based. Conditions: in vivo, read-out: Vdss.
The nature of data set [8]: Inhibition of human gamma-secretase expressed in HEK293 cells using Notch1-VP16-Gal4 as substrate after 24 hrs by Bright-Glo luciferase reporter gene assay. The format is cell-based. The following applies: HEK293, 24 h. In short, it runs like this: (§1)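 HEK293 cells transiently transfected with human SPPL2a, VP16-TNFα(aa1-76)-NTF substrate and Gal4-luciferase reporter (SPPL2a), or human Notch1-VP16-Gal4 plus Gal4-luciferase reporter relying on endogenous γ-secretase.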

For data set [9], the target named is T2, Signal peptide peptidase-like 2A (Homo sapiens, UniProt Q8TCT8).
T2 sequence (Q8TCT8 whole entry): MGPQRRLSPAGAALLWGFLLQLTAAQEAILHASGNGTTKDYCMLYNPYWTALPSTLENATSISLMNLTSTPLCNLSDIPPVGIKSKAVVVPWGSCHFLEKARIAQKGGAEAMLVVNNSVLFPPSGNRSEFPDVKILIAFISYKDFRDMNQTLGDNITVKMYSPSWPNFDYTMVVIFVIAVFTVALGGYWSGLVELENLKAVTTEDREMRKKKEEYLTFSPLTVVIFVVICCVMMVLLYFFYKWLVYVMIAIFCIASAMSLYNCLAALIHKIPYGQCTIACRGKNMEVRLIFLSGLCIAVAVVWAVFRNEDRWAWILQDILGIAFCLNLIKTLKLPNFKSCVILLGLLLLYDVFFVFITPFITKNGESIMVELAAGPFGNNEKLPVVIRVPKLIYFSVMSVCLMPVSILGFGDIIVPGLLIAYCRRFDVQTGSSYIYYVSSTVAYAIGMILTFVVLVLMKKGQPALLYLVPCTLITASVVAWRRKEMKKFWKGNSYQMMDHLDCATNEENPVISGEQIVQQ
Kind of data set: Inhibition of human SPPL2a expressed in HEK293 cells using GAL4-VP16 fusedTNFalpha (1 to 76)-NTF as substrate after 24 hrs by Bright-Glo luciferase reporter gene assay. In kind it is cell-based. In a few lines: as §1
For orientation: In a reporter assay the amount or activity of a reporter protein is the signal.

The target in data set [10] is T3, Signal peptide peptidase-like 2B (Homo sapiens, UniProt Q8TCT7).
T3 sequence (Q8TCT7 whole entry): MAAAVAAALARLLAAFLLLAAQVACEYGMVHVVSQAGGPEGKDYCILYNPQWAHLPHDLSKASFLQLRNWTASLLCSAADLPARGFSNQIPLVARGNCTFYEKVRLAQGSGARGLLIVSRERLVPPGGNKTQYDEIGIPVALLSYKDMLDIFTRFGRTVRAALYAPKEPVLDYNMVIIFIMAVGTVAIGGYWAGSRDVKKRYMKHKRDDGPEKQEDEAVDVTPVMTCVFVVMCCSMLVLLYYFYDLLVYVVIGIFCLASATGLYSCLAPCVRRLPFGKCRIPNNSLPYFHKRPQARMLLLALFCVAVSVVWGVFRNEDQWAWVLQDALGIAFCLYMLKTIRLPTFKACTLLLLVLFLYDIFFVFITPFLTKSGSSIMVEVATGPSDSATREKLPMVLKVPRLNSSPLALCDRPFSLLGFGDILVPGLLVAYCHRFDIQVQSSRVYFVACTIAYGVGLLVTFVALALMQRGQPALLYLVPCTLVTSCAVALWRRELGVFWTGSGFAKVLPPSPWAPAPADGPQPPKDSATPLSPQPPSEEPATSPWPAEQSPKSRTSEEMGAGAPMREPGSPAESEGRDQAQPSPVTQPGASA
Description: Inhibition of human SPPL2b expressed in human U2OS cells using EGFP-labeled TNFalpha (1 to 76 residues) NTF as substrate after 24 hrs by Hoechst staining based high content imaging assay. In kind it is cell-based. In a few lines:
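Stable U-2 OS lines expressing human SPPL2a, SPPL2b or SPP constitutively (mouse SPPL2a line analogous, mouse TNFα(aa1-77)-NTF-EGFP-NLS) with doxycycline-inducible EGFP substrate. 3000 cells/well, 3−4 h, then 11-point inhibitor 100 μM to 1 nM, 0.9% DMSO, 5 μg/mL doxycycline, 24 h 37 °C. PFA fixed, Hoechst nuclei; nuclear minus cytoplasmic EGFP intensity; inhibition vs 0.5 μM reference and DMSO; IC50 by nonlinear regression.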

A further data set concerns Rattus norvegicus. Description: In vivo inhibition of SPPL2a in Lewis rat assessed as accumulation of CD74/p8 in blood at 1 mg/kg first dose administered via oral gavage followed by second dose after 8 hrs measured 16 hrs post second dose by Western blot method. The format is functional, organism-based. In a few lines: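 Rat blood (200 μL) red cells lysed with RBC lysis buffer three times, pellet lysed in Tris pH 6.8/NaCl/EDTA/Triton X-100/deoxycholate with protease inhibitors; Western blot for CD74/p8 with affinity-purified antibody specific for rat CD74/p8 at 1:200.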
On the technique in general: A western blot detects proteins with antibodies after separation by electrophoresis.

Data set [11] can be described thus: Drug uptake in Lewis rat spleen at 3 mg/kg, po bid after 24 hrs by LC/MS/MS analysis. The format is ADME, organism-based. The following applies: read-out: Drug uptake.

The term IC50 denotes the concentration needed to halve the response being measured. Broadly, the bioavailability is the share of a dose that reaches the circulation, judged against a reference dose that is usually intravenous. The clearance is the volume of plasma or blood freed of the substance per unit of time. Low values mean inefficient removal, high ones efficient removal. Regarding `Cc1ccccc1NC(=O)C[C@@H](C)C(=O)N[C@@H]1C(=O)N2CCCN2Cc2ccccc21`, the IC50 in data set [1] came out at 370 nM; in [8], 1860 nM; in data set [9], 35 nM. Besides, the concentration at 4 h in [2] turned out to be 434 nM. In addition, the Activity entry with Mus musculus [3] was “Non-Toxic”. Also, in the data set with Mus musculus [4], the AUC/dose stood at 908 nM·h. Moreover, in [5], the bioavailability amounted to 100%. Besides, the clearance in data set [6] came to 46 mL/min/kg. Also, the Vd in data set [7] was 1.2 L/kg.

In the case of `Cc1ncc(F)cc1NC(=O)C[C@H](C(=O)N[C@@H]1C(=O)N2CC3(CC3)CN2C(=O)c2ccccc21)C1CC1`, the IC50 in data set [1] came to 137 nM; in [8] it was 6100 nM; in data set [9] it was 77 nM; in [10], 430 nM. In addition, the AUC/dose with Mus musculus [4] was determined as 6071 nM·h. In data set [5], this compound registered a bioavailability of 94%. In data set [6], this compound returned a clearance of 5 mL/min/kg. The inhibition entry in the data set with Rattus norvegicus is “Active”. For the same compound, the concentration at 24 h in data set [11] is 860 nM.
